Results from paper PMC4207122 (Cell biology and toxicology, 2013).
Like-named read-outs stand apart in the source and are kept apart here.

What was measured:
[1] = tested on: LNCaP human prostate cancer cells; assay: Differential nuclear staining; type: cell-based
[2] = Differential nuclear staining; type: cell-based; conditions: mouse, wild type mouse embryonic fibroblasts (MEFs)
[3] = tested on: human cervical HeLa cancer cells; assay: Differential nuclear staining; type: cell-based; conditions: for CC50: Homo sapiens, 20 h
[4] = tested on: YT NK-like (YT) cells; assay: Apoptosis/necrosis by annexin V-FITC and PI flow cytometry; type: cell-based; conditions: 18 h; for mode of cell death: KTZ 15 μM, CTZ 10 μM, complexes 20–60 μM
Procedure, shortened: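 YT NK-like cells were exposed to test compounds for 18 h, then handled on ice, stained together with annexin V-FITC and PI, and analysed by flow cytometry with about 10,000 events per sample. Controls were 0.3% v/v DMSO solvent, 600 μM H2O2 and untreated cells. Annexin-positive cells (early plus late) were summed as apoptotic, and PI-only cells counted as necrotic. Values are the mean of three independent measurements with SD.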

[5] = tested on: 22Rv1 human prostate cancer cells; assay: Differential nuclear staining; type: cell-based
[6] = tested on: DU145 human prostate carcinoma cells; assay: Differential nuclear staining; type: cell-based
[7] = tested on: Calf Thymus (CT) DNA; assay: Circular dichroism; type: binding; conditions: 20 h at 37 °C, pH 7.39 Tris/HCl buffer, up to ri 2.0 (molar ratio drug/DNA)
Procedure, shortened: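 Test compound stocks (1.5 mM) were freshly made in water and added to freshly prepared CT DNA (60 μM) in 5 mM Tris/HCl, 50 mM NaClO4, pH 7.39, at drug/DNA molar ratios of 0.5–2.0. Samples were incubated 20 h at 37 °C. Spectra were recorded at 25 °C over 220–420 nm, blank-corrected with noise reduction, and expressed as […].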

[8] = Differential nuclear staining; type: cell-based; conditions: human, MCF-10A non-transformed mammary epithelial cells
[9] = in vitro; type: cell-based; conditions: human
[10] = tested on: YT NK-like lymphoblastic lymphoma cells; assay: Differential nuclear staining; type: cell-based
[11] = tested on: all the cancer cells lines studied

Structure (SMILES)	CC50 ([1]; Homo sapiens, LNCaP, 20 h)	CC50 at 20 h [2]	CC50 [3]	mode of cell death [4]	CC50 ([5]; Homo sapiens, 22Rv1, 20 h)	CC50 ([6]; Homo sapiens, DU-145, 20 h)	change of CD spectrum of CT DNA [7]	CC50 at 20 h [8]	CC50 ([10]; 20 h)	CC50 [1]	CC50 [5]	other results
Clc1ccccc1C(c1ccccc1)(c1ccccc1)n1ccnc1 [CTZ, clotrimazole]	15.4 µM	35.3 µM	94.3 µM	preferentially through apoptosis	19.2 µM	43.6 µM	no modifications	79.4 µM	16.7 µM	–	–	Relative Activity (R.A.) ([1]; LNCaP, relative to KTZ (1-6) or CTZ (7-12)): 1; Relative Activity (R.A.) ([3]; relative to KTZ (1-6) or CTZ (7-12)): 1; apoptosis induced relative to any of the Ru-CTZ complexes [4]: ≥ 3 fold; Relative Activity (R.A.) ([5]; 22Rv1, relative to KTZ (1-6) or CTZ (7-12)): 1; Relative Activity (R.A.) ([6]; DU145, relative to KTZ (1-6) or CTZ (7-12)): 1; CC50 at 20 h [9]: 95.3 µM; Relative Activity (R.A.) ([10]; YT, relative to KTZ (1-6) or CTZ (7-12)): 1; cytotoxicity against cancer cell lines (in words) [11]: moderate cytotoxicity
C[SH](C)(=O)[Ru-]([Cl])([Cl])([Cl])([Cl])[SH](C)(C)=O.[Na+] [Compound C1, Na[trans-RuCl4(DMSO)2]]	–	–	–	–	–	–	–	–	–	46.5 µM	114 µM	–
Cc1ccc(C(C)C)cc1.Cc1ccc(C(C)C)cc1.[Cl][Ru][Cl].[Cl][Ru][Cl] [Compound C3, [Ru(p-cymene)Cl2]2]	–	–	–	–	–	–	–	–	–	29 µM	141 µM	CC50 [6]: 218 µM; CC50 [10]: 164 µM
CC(=O)N1CCN(c2ccc(OCC3COC(Cn4ccnc4)(c4ccc(Cl)cc4Cl)O3)cc2)CC1 (centres unmarked) [KTZ, ketoconazole]	27.9 µM	31.3 µM	66.7 µM	preferentially through apoptosis	24.2 µM	28.6 µM	no modifications	37 µM	4.9 µM	–	–	–
